A selection: hits, their analogues and other compounds. The true share with any hit is near 2%.
PG9 binder: small molecules binding HIV-1 gp120 antibody PG9; inhibition, % at 6.7 µM; TR-FRET gp120-PG9 antibody binding; 360,000 compounds, 0.43% hits; in the data active = inhibition above about 8.5%
Rev-erbA mod: modulators of human Rev-erb alpha DNA binding; 370,000 compounds, 0.79% hits; activity, % at 10 µM; P20393; Rev-erbα–FITC-DNA binding, fluorescence polarization, 90 min; AID 1259318;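 active = activity above about 14%, limit read from the data; passing the limit was not always enough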
Target sequence (P20393 whole entry, looked up): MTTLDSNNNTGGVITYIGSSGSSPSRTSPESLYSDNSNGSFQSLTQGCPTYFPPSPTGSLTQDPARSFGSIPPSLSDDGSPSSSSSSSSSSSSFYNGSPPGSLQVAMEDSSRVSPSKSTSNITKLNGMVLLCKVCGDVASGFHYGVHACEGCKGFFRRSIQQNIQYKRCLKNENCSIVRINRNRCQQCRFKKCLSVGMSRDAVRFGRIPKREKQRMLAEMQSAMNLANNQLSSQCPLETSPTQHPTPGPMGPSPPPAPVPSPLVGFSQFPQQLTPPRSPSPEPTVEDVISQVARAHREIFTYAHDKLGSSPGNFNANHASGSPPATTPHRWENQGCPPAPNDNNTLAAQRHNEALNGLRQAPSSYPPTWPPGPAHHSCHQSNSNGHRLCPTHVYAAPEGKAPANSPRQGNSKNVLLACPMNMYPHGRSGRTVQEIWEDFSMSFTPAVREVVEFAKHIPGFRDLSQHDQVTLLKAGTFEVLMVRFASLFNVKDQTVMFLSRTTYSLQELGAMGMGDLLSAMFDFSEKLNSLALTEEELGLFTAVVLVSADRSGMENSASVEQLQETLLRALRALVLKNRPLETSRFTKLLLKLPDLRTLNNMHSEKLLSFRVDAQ
NR2E3 ag-1: activates human NR2E3 receptor; AID 602229; CHO-S Gal4-NCOR/VP16-NR2E3 two-hybrid, luciferase; inhibition of corepressor binding, % at 3.98 µM; Q9Y5X4; 360,000 compounds, 0.35% hits;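 active = inhibition above the mean of all tested compounds plus 3 SD, cut at about 70% in these data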;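 also: higher means lower luciferase signal from less NR2E3 corepressor binding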
Neddyl block: inhibitors of human cullin neddylation; TR-FRET cullin neddylation, biochemical; calls only at 25 µM; 360,000 compounds, 0.58% hits; AID 651699; in the data active = inhibition above about 36%
NR2E3 ag-2: activates human photoreceptor nuclear receptor NR2E3 | GST-NR2E3/biotin-RetCOR TR-FRET, 1536-well | Q9Y5X4 | 320,000 compounds, 0.12% hits | inhibition of corepressor binding, % at 4.78 µM;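 active = percent inhibition above the cutoff of mean plus 3 SD of all tested compounds, set per screening campaign, cut at about 20% in these data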
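Material – GST-tagged NR2E3 plus biotinylated RetCOR corepressor · Quantity – NR2E3 fusion 1.35 nM · Times – 5 h incubation at 4 °C · Medium – pH 7.5 Tris-based buffer · Technique – TR-FRET, Eu(K)-anti-GST donor, streptavidin-D2 acceptor, ex 340, em 617/671 nm · Benchmarks – high control biotin, low control 0.6% DMSO · Format – 1536-well plates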
Rev-erbA confirm: confirmation of modulators of human Rev-erb alpha DNA binding | shares compounds with Rev-erbA mod | activation, % at 25 µM | 3,000 compounds, 61% hits | Rev-erb alpha FITC-DNA binding, fluorescence polarization, 90 min;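 active = activation at or above a set limit, or at least 3 SD above the negative control mean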
RORg counter: RORgamma DNA-binding activity, dose-response counter-screen. shares compounds with Rev-erbA mod. purified RORgamma protein-FITC-DNA binding, fluorescence polarization. IC50, µM. 910 compounds, 8% hits. AID 1259320;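 active = Compounds whose fitted half-maximal concentration for disrupting protein-DNA binding is below 10 micromolar; the record names Rev-erb in its text, so the target is in doubt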
Each line names hits and unclear results; the compound was inactive in the other large screens (follow-up assays come after a bar, where shown).

CC1(C)Cc2c(c(N3CCCC3)nc3sc(C(=O)Nc4ccccc4)c(N)c23)CO1	Rev-erbA mod 50.0 | Rev-erbA confirm 43.6 | RORg counter inactive
O=C1c2ccccc2C(=O)N1CCC#Cc1ccc2cc(CCCO)oc(=O)c2c1	Rev-erbA mod 16 (no result: NR2E3 ag-2) | Rev-erbA confirm inactive
O=C(NCCC1=CCCCC1)c1ccc2c(c1)N(Cc1ccccc1)C(=O)CS2	none
COC(=O)C1=C(CN2CCc3ccccc32)NC(=O)NC1c1cc(C)ccc1C (stereo not given)	none
C=CCN1C=C/C(=C\C=C(C#N)C#N)c2ccccc21	none
CCN(CC)c1ccc(S(=O)(=O)N2CCCCC2)cc1NC(=O)C1CSC2(C)CCC(=O)N12 (stereo not given)	Rev-erbA mod 23 | Rev-erbA confirm 22
COc1ccc(-n2nc(C(=O)NCC(=O)N3CCN(c4ccccc4F)CC3)c3ccccc3c2=O)cc1	Rev-erbA mod 25 | Rev-erbA confirm inactive
Fc1ccc(-c2nc3c(Cl)cc(C(F)(F)F)cn3c2Cl)cc1	Rev-erbA mod 34.9 | Rev-erbA confirm 19.4
CCOC(=O)c1c(C)nc2sc3c(=O)[nH]cnc3c2c1-c1ccc(OC)cc1	none
Cc1cc(C)c2cc(C#N)c(SCC(=O)Nc3cc(C)on3)nc2c1	Rev-erbA mod 105 | Rev-erbA confirm 49 | RORg counter inactive
CC1(C)Cc2nc3sc4c(OCc5ccccc5)ncnc4c3cc2CO1	Rev-erbA mod 38 | Rev-erbA confirm 20
CCOC(=O)c1sc(=NC(=O)c2ccc(OC(C)C)cc2)n(C)c1C	Rev-erbA mod 44 | Rev-erbA confirm 38 | RORg counter 4.4
CCOC(=O)c1ccccc1NC(=O)Cn1cnc2c(cnn2-c2ccc(OC)cc2)c1=O	Rev-erbA mod 22 (no result: NR2E3 ag-1, Neddyl block) | Rev-erbA confirm inactive
Cc1cc(NC(=O)c2ccc(Cl)cc2)ccc1NC(=O)c1ccccc1Cl	none (not shown: Neddyl block)
CCCOc1ccc(/C(CC)=N/NC(=O)C2(C)CC2(Br)Br)cc1 (stereo not given)	Rev-erbA mod 34 | Rev-erbA confirm 47 | RORg counter inactive
COc1ccc(C(=O)Nc2ccc3[nH]c(-c4cccc(OC)c4)cc(=O)c3c2)cc1	Rev-erbA mod 51 | Rev-erbA confirm inactive
Clc1ccc2c(-c3ccccc3)nc(-c3cccs3)nc2c1	none (no result: NR2E3 ag-2)
O=C(CCc1c[nH]c2ccccc12)NCCc1ccc(Cl)cc1	Rev-erbA mod 37.2 | Rev-erbA confirm 35.6 | RORg counter inactive
COC(=O)[C@]1(C)CCC[C@@]2(C)C3CC[C@@]4(C)C[C@]3(CCC21)CC4=NO (stereo not given in full)	Rev-erbA mod 16.8 | Rev-erbA confirm inactive
O=C(NNC(=O)C1CC(=O)N(Cc2ccccc2)C1)c1ccc(Br)cc1 (stereo not given)	none
COc1cccc(-n2nnnc2SCC(=O)Nc2ccc3c(c2)OCCO3)c1	Rev-erbA mod 30.3 | Rev-erbA confirm 46.0 | RORg counter inactive
Cc1ccc(S(=O)(=O)c2nnn3c2nc(Nc2cccc(C)c2)c2ccccc23)cc1	Rev-erbA mod 28.5 | Rev-erbA confirm inactive
CC(C)(C)n1nc(-c2ccc(Cl)cc2)c2c(N)ncnc21	none
Fc1ccc(CSc2ncnc3c2oc2ccccc23)cc1	Rev-erbA mod 290 | Rev-erbA confirm 284 | RORg counter inactive
Clc1ccsc1-c1ccnc(-n2cccc2)n1	none
O=C(Nc1nc(-c2ccc3c(c2)Cc2ccccc2-3)cs1)c1ccccc1	Rev-erbA mod 50 | Rev-erbA confirm inactive
CCOC(=O)/C(C#N)=C/C=C1\C=Cc2ccccc2N1CC	Rev-erbA mod 74 | Rev-erbA confirm 56 | RORg counter 7.4
NS(=O)(=O)c1ccc(-c2ccc(/C=N/NC(=O)c3ccc([N+](=O)[O-])cc3)o2)cc1	none
CCCCCCN1C=CC(=C/C=C(\C#N)C(=O)OCC)C=C1	Rev-erbA mod 58 | Rev-erbA confirm 30
C=C[C@@]1(C)CC(=O)[C@@]2(O)[C@](C)(O1)[C@@H](OC(C)=O)[C@@H](O)C1C(C)(C)CC[C@H](O)[C@@]12C (stereo not given in full)	none (no result: PG9 binder, NR2E3 ag-1, Neddyl block, NR2E3 ag-2)
Cn1c(N)c(C(=O)CSc2nc3ccccc3c(=O)n2Cc2ccccc2)c(=O)n(C)c1=O	none
Cc1ccc2c(COC(=O)c3n[nH]c4ccccc34)cc(=O)oc2c1	Rev-erbA mod 17 | Rev-erbA confirm inactive
COc1ccc(C2=NN(C(=O)CCCC(=O)O)C(c3cn(-c4ccccc4)nc3-c3ccccc3)C2)cc1 (stereo not given)	none
COc1ccc2c(-c3ccccc3)cc(SC(C)C(N)=O)nc2c1 (stereo not given)	Rev-erbA mod 19 | Rev-erbA confirm 18
O=C(O)c1ccccc1NC(=O)C(c1ccccc1)c1ccccc1	none
CCOC(=O)c1c(NC(=O)c2ccc(S(=O)(=O)N3CCOCC3)cc2)sc2c1CC(C)(C)NC2(C)C	Rev-erbA mod 42 | Rev-erbA confirm inactive
CC1(C)CC2CC(C)(CN2C(=O)c2cc(-c3ccccc3)on2)C1 (stereo not given)	Rev-erbA mod 28.9 | Rev-erbA confirm inactive
Clc1ccc(Sc2cnc3ccccc3n2)cc1	Rev-erbA mod 31.5 | Rev-erbA confirm 29.5
Fc1cccc(CSc2ncnc3c2oc2ccccc23)c1	Rev-erbA mod 122 | Rev-erbA confirm 154 | RORg counter 6.3
Cc1noc(C)c1C(=O)OCC(=O)Nc1ccc(S(N)(=O)=O)cc1	none
Cc1cc2cc3c(cc2nc1SCC(=O)Nc1ccccc1)CCC3	Rev-erbA mod 33.2 | Rev-erbA confirm inactive
CCOC(=O)c1nn2c(C(F)(F)F)cc(-c3ccc(OC)cc3)nc2c1Br	Rev-erbA mod 41 | Rev-erbA confirm inactive
O=C1Cn2nnc(-c3ccccc3)c2C2c3ccccc3CCN12 (stereo not given)	none (no result: NR2E3 ag-2)
COc1cc(SC)ccc1C(=O)Nc1ccc(Cl)cn1	Rev-erbA mod 18 | Rev-erbA confirm 34 | RORg counter inactive
Cc1ccc(-c2nc(N)c3c(-c4ccc(C)cc4)nn(C(C)(C)C)c3n2)cc1	Rev-erbA mod 30.2 | Rev-erbA confirm inactive
CN(C)c1ccc(C=Cc2nccc3ccccc23)cc1	Rev-erbA mod 302.6 (no result: NR2E3 ag-2) | Rev-erbA confirm 345.7 | RORg counter inactive
Cc1ccc(S(=O)(=O)c2nc(Nc3ccccc3C#N)sc2Cl)cc1	PG9 binder 46, Rev-erbA mod 27 | Rev-erbA confirm 36 | RORg counter inactive
CC(Oc1ccc(Cl)cc1Cl)c1ccnc(N)n1 (stereo not given)	none
O=C(CSc1nc2ncc(Br)cc2[nH]1)Nc1ccccc1-c1ccccc1	none
CN(C)CCN1C(=O)C(O)=C(C(=O)c2cc3ccccc3o2)C1c1ccc(N(C)C)cc1 (stereo not given)	none
O=S(=O)(c1ccc(Br)cc1)N1CCN(c2cc(-c3ccccc3)nc3ncnn23)CC1	Rev-erbA mod 30 (no result: PG9 binder) | Rev-erbA confirm 26
O=S(=O)(NCc1ccncc1)c1ccc(F)c(F)c1	none (no result: NR2E3 ag-2)
CN(C)c1ccc(/C=c2\sc3n(c2=O)CCCN=3)cc1	Rev-erbA mod 27 | Rev-erbA confirm inactive
CC(C)(C)c1ccc(C(=O)Nc2cc(Cl)c(F)cc2C(=O)O)cc1	none (no result: PG9 binder, NR2E3 ag-1, Neddyl block, NR2E3 ag-2)
Cc1cccc(CN2CCN(C3CN(Cc4cn(Cc5ccccc5C(F)(F)F)nn4)S(=O)(=O)C3)CC2)c1 (stereo not given)	none (no result: NR2E3 ag-2)
Cc1cccc(NC(=O)CCN2C(=O)c3ccccc3C2=O)n1	none
COC(=O)Cn1c(=NC(=O)c2nc3ccccc3s2)sc2cc(S(N)(=O)=O)ccc21	Rev-erbA mod 38.9 | Rev-erbA confirm 23.5

Screening data as filed in PubChem.
